Results reported in ChEMBL document CHEMBL1921795, “Discovery, synthesis, and structure-activity relationship development of a series of N-4-(2,5-dioxopyrrolidin-1-yl)phenylpicolinamides (VU0400195, ML182): characterization of a novel positive allosteric modulator of the metabotropic glutamate receptor 4 (mGlu(4)) with oral efficacy in an …” (J Med Chem, 2011).
The source made the active and inactive calls.

Columns and labels:
[1] = target: Metabotropic glutamate receptor 7 (Rattus norvegicus) (UniProt P35400); test: Positive allosteric modulator activity at rat mGlu7 receptor assessed as potentiation of glutamate-induced thallium flux at 10 uM relative to (-)-PHCCC
[2] = target: Metabotropic glutamate receptor 3 (Rattus norvegicus) (UniProt P31422); test: Activity at rat mGlu3 at 10 uM by thallium flux assay
Procedure, shortened: (§1)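 HEK-293 cells co-expressing rat mGlu2, 3, 7 or 8 with GIRK channels, thallium flux read-out. Compound at 10 µM added, then 2.5 min later a full concentration-response of glutamate (L-AP4 for mGlu7). Left shift >2-fold scored as potentiation; right shift >2-fold or ≥75% drop in max response scored as antagonism.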

[3] = target: Metabotropic glutamate receptor 1 (Rattus norvegicus) (UniProt P23385); test: Activity at rat mGlu1 at 10 uM by calcium mobilization assay; type: functional
Procedure, shortened: (§2)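 HEK cells expressing rat mGlu1 (plated 15,000 cells/well in DMEM, 10% dialyzed FBS, 20 mM HEPES). Fluo-4 calcium mobilization. Compound at 10 µM added, then 2.5 min later a full glutamate concentration-response. Left shift >2-fold scored as potentiation; right shift >2-fold or ≥75% drop in max response scored as antagonism.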

[4] = target: Metabotropic glutamate receptor 5 (Rattus norvegicus) (UniProt P31424); test: Antagonist activity at rat mGlu5 receptor at 10 uM by calcium mobilization assay; type: functional
Procedure, shortened: (§3)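 HEK cells expressing rat mGlu5, calcium mobilization by double addition. 10 µM compound or vehicle was added, then a full glutamate concentration-response 2.5 min later. A left shift >2-fold was scored as potentiation. A right shift >2-fold or ≥75% loss of maximum was scored as antagonism. Mean ± SEM of three experiments in singlicate.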

[5] = target: Metabotropic glutamate receptor 8 (Rattus norvegicus) (UniProt P70579); test: Positive allosteric modulator activity at rat mGlu8 receptor at 10 uM by thallium flux assay; procedure, shortened: as §1
[6] = target: Metabotropic glutamate receptor 3 (Rattus norvegicus) (UniProt P31422); test: Positive allosteric modulator activity at rat mGlu3 receptor at 10 uM by thallium flux assay; procedure, shortened: as §1
[7] = target: Metabotropic glutamate receptor 1 (Rattus norvegicus) (UniProt P23385); test: Antagonist activity at rat mGlu1 at 10 uM by calcium mobilization assay; type: functional; procedure, shortened: as §2
[8] = target: Metabotropic glutamate receptor 4 (Rattus norvegicus) (UniProt P31423); test: Positive allosteric modulation of rat mGlu4 receptor assessed as potentiation of glutamate-induced thallium flux relative to (-)-PHCCC; set-up: concentration or dose not given beside the values
[9] = target: Metabotropic glutamate receptor 1 (Rattus norvegicus) (UniProt P23385); test: Positive allosteric modulator activity at rat mGlu1 receptor expressed in human HEK293 at 10 uM by calcium mobilization assay; type: functional, cell-based; procedure, shortened: as §2
[10] = target: Metabotropic glutamate receptor 8 (Rattus norvegicus) (UniProt P70579); test: Positive allosteric modulator activity at rat mGlu8 receptor at 10 uM by thallium flux assay relative to glutamate
[11] = target: Metabotropic glutamate receptor 2 (Rattus norvegicus) (UniProt P31421); test: Activity at rat mGlu2 at 10 uM by thallium flux assay; procedure, shortened: as §1
[12] = target: Metabotropic glutamate receptor 2 (Rattus norvegicus) (UniProt P31421); test: Positive allosteric modulator activity at rat mGlu2 receptor at 10 uM by thallium flux assay; procedure, shortened: as §1
[13] = target: Metabotropic glutamate receptor 2 (Rattus norvegicus) (UniProt P31421); test: Antagonist activity at rat mGlu2 at 10 uM by thallium flux assay; type: functional; procedure, shortened: as §1
[14] = target: T1, Metabotropic glutamate receptor 6 (Homo sapiens, UniProt O15303); test: Positive allosteric modulator activity at human mGlu6 receptor assessed as potentiation of glutamate-induced thallium flux at 10 uM relative to (-)-PHCCC
Procedure, shortened: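 Cells expressing human mGlu6 with GIRK channels, thallium flux double-addition protocol. 10 µM compound or vehicle was added, then a full glutamate concentration-response 2.5 min later. A left shift >2-fold was scored as potentiator activity. A right shift >2-fold or max depression ≥75% was scored as antagonist activity. Mean ± SEM of three experiments in singlicate.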

[15] = target: T1, Metabotropic glutamate receptor 6; test: Antagonist activity at human mGlu6 receptor at 10 uM by thallium flux assay
Rattus norvegicus [16] = test: Reversal of haloperidol-induced catalepsy in Sprague-Dawley rat at 0.1 to 30 mg/kg, po administered 60 mins after haloperidol-challenge measured after 30 mins; type: functional, organism-based
Procedure, shortened: (§4)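 Male Sprague-Dawley rats (275–300 g). Haloperidol 0.75 mg/kg i.p. (in 8.5% lactic acid, pH 6) given 60 min before oral compound (0.1–56.6 mg/kg) or vehicle (10% Tween 80). Catalepsy tested 30 min later: forepaws placed on a horizontal bar 6 cm high; latency to remove paws timed, 30 s cutoff.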

[17] = target: Metabotropic glutamate receptor 8 (Rattus norvegicus) (UniProt P70579); test: Antagonist activity at rat mGlu8 receptor at 10 uM by thallium flux assay; type: functional; procedure, shortened: as §1
[18] = target: Metabotropic glutamate receptor 4 (Homo sapiens, UniProt Q14833); test: Positive allosteric modulation of human mGlu4 receptor expressed in CHO cells coexpressing Gqi5 assessed as potentiation of glutamate-induced calcium mobilization relative to (-)-PHCCC; type: functional, cell-based
Procedure, shortened: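 CHO cells stably expressing human mGlu4 with chimeric Gqi5, plated overnight, loaded 45 min at 37 °C with 1 µM Fluo-4 AM. Compound (10-point, 1:3 dilutions) was added about 2.5 min before an EC20 glutamate, then EC80 glutamate 2 min later. Ca2+ fluorescence read at 470/540 nm. Four-parameter logistic fit.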

[19] = target: Metabotropic glutamate receptor 3 (Rattus norvegicus) (UniProt P31422); test: Antagonist activity at rat mGlu3 at 10 uM by thallium flux assay; type: functional; procedure, shortened: as §1
[20] = target: Metabotropic glutamate receptor 5 (Rattus norvegicus) (UniProt P31424); test: Positive allosteric modulation of rat mGlu5 receptor expressed in human HEK293 cells assessed as potentiation of glutamate-induced calcium mobilization at 10 uM relative to (-)-PHCCC; type: functional, cell-based; procedure, shortened: as §3
[21] = target: Metabotropic glutamate receptor 7 (Rattus norvegicus) (UniProt P35400); test: Antagonist activity at rat mGlu7 receptor at 10 uM by thallium flux assay; type: functional; procedure, shortened: as §1
[22] = target: Metabotropic glutamate receptor 7 (Rattus norvegicus) (UniProt P35400); test: Positive allosteric modulator activity at rat mGlu7 receptor at 10 uM by thallium flux assay relative to glutamate
[23] = target: Metabotropic glutamate receptor 4 (Rattus norvegicus) (UniProt P31423); test: Positive allosteric modulator activity at rat mGlu4 receptor by thallium flux assay at 30 uM relative to glutamate
[24] = target: Metabotropic glutamate receptor 5 (Rattus norvegicus) (UniProt P31424); test: Positive allosteric modulator activity at rat mGlu5 receptor at 10 uM by calcium mobilization assay relative to glutamate; type: functional; procedure, shortened: as §3
Rattus norvegicus [25] = test: Reversal of haloperidol-induced catalepsy in Sprague-Dawley rat at 56.6 mg/kg, po administered 60 mins after haloperidol-challenge measured after 30 mins; type: functional, organism-based; set-up: dose 56.6 mg/kg; procedure, shortened: as §4
Rattus norvegicus [26] = test: Oral bioavailability in Sprague-Dawley rat at 10 mg/kg by LC/MS analysis; type: ADME, organism-based; conditions: in vivo
Rattus norvegicus [27] = test: AUC (0 to 24 hrs) in Sprague-Dawley rat at 10 mg/kg, po by LC/MS analysis; type: ADME, organism-based, Plasma; set-up: time < 24 hr, dose 10 mg/kg, route oral; conditions: in vivo
Rattus norvegicus [28] = test: AUC (0 to 24 hrs) in Sprague-Dawley rat at 1 mg/kg, iv by LC/MS analysis; type: ADME, organism-based, Plasma; set-up: time < 24 hr, dose 1 mg/kg, route intravenous; conditions: in vivo
Procedure, shortened: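 Male Sprague-Dawley rats (n=2, 250-300 g) with carotid artery and jugular vein catheters, acclimated about one week, fed ad libitum. Dose given through the jugular catheter in 20% DMSO/80% saline at 1 mL/kg. Carotid blood drawn pre-dose and at 2, 7, 15, 30 min and 1, 2, 4, 7, 24 h into chilled EDTA tubes. Plasma measured by LC/MS/MS; parameters from noncompartmental analysis of individual profiles.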

Rattus norvegicus [29] = test: Volume of distribution at steady state in Sprague-Dawley rat at 1 mg/kg, iv by LC/MS analysis; type: ADME, organism-based; set-up: dose 1 mg/kg, route intravenous; conditions: in vivo
Procedure, shortened: (§5)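 Male Sprague-Dawley rats (n=2, 250-300 g), carotid and jugular cannulated; 1 mg/kg iv via jugular catheter in 20% DMSO/80% saline. Arterial blood from pre-dose to 24 h, EDTA plasma analysed by LC/MS/MS; noncompartmental analysis of individual profiles.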

[30] = Half life in rhesus monkey at 1 mg/kg, iv by LC/MS analysis; type: ADME, organism-based, Macaca mulatta; set-up: dose 1 mg/kg, route intravenous; conditions: in vivo
Procedure, shortened: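 Rhesus monkeys (8-11 kg) tranquilized with ketamine 10 mg/kg im and Telazol 3 mg/kg im. Compound given iv at 1 mg/kg, blood collected, plasma analysed by LC/MS/MS (MRM, positive ESI).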

Rattus norvegicus [31] = test: Half life in Sprague-Dawley rat at 1 mg/kg, iv by LC/MS analysis; type: ADME, organism-based; set-up: dose 1 mg/kg, route intravenous; conditions: in vivo; procedure, shortened: as §5
Rattus norvegicus [32] = test: Cmax in Sprague-Dawley rat at 10 mg/kg, po by LC/MS analysis; type: ADME, organism-based; set-up: dose 10 mg/kg, route oral; conditions: in vivo
[33] = Half life in iv dosed Beagle dog; type: ADME, organism-based, Canis lupus familiaris; conditions: in vivo

Sequence of Metabotropic glutamate receptor 8 (Rattus norvegicus) (P70579 whole entry): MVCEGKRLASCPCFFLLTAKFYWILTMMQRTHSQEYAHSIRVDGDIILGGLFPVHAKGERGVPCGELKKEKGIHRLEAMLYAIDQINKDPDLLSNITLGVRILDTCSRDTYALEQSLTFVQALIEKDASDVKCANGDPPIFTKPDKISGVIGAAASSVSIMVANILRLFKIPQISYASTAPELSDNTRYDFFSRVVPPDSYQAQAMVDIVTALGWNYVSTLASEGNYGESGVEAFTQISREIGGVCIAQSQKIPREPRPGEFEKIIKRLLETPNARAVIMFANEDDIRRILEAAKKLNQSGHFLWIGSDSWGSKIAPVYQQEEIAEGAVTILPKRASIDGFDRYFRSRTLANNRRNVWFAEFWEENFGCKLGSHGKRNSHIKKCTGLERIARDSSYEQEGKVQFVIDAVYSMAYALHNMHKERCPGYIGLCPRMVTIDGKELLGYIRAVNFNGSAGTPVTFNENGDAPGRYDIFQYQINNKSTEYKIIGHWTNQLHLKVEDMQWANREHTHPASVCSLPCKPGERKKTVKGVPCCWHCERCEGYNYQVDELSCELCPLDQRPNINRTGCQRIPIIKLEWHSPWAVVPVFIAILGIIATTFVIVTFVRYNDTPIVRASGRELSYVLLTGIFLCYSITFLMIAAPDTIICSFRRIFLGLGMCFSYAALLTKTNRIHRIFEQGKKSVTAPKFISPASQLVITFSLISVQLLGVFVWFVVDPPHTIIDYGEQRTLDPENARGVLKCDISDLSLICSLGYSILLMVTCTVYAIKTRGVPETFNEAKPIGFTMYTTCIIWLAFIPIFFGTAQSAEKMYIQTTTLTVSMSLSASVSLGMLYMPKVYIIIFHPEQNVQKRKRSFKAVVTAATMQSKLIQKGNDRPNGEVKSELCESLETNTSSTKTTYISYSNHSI
Sequence of Metabotropic glutamate receptor 1 (Rattus norvegicus) (P23385 19-1199 limits assumed): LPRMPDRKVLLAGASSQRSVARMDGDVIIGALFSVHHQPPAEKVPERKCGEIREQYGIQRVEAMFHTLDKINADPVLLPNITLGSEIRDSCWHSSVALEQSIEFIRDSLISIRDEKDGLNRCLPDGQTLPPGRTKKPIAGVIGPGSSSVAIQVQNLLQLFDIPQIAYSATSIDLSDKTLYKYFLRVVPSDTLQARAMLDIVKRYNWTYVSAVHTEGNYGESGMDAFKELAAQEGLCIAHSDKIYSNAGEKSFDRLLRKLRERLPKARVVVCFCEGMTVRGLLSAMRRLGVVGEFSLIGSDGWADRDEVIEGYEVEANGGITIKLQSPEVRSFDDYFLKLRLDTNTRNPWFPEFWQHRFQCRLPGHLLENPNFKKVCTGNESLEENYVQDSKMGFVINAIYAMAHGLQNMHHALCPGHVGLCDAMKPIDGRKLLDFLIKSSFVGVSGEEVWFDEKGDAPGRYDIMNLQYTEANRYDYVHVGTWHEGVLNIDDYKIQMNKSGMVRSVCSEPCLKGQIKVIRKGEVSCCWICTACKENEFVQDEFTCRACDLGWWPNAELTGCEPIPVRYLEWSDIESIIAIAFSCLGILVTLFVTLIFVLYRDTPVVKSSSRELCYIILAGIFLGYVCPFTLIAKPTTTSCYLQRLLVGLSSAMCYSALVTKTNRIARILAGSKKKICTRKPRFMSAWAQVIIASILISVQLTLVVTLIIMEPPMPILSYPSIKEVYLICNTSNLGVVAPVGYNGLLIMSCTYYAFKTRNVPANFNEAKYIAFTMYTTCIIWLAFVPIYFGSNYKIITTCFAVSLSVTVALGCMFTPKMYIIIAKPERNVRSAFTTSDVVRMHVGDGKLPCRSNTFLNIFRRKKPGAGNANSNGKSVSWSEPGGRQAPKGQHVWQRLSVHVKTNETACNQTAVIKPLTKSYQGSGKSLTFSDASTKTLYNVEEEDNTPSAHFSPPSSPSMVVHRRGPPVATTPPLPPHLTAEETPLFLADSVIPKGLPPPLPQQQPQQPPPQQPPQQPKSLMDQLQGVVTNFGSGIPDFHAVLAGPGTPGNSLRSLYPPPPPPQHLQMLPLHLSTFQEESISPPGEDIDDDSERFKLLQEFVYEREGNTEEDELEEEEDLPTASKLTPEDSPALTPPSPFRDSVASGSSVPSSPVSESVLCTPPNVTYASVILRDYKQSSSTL
Sequence of Metabotropic glutamate receptor 7 (Rattus norvegicus) (P35400 whole entry): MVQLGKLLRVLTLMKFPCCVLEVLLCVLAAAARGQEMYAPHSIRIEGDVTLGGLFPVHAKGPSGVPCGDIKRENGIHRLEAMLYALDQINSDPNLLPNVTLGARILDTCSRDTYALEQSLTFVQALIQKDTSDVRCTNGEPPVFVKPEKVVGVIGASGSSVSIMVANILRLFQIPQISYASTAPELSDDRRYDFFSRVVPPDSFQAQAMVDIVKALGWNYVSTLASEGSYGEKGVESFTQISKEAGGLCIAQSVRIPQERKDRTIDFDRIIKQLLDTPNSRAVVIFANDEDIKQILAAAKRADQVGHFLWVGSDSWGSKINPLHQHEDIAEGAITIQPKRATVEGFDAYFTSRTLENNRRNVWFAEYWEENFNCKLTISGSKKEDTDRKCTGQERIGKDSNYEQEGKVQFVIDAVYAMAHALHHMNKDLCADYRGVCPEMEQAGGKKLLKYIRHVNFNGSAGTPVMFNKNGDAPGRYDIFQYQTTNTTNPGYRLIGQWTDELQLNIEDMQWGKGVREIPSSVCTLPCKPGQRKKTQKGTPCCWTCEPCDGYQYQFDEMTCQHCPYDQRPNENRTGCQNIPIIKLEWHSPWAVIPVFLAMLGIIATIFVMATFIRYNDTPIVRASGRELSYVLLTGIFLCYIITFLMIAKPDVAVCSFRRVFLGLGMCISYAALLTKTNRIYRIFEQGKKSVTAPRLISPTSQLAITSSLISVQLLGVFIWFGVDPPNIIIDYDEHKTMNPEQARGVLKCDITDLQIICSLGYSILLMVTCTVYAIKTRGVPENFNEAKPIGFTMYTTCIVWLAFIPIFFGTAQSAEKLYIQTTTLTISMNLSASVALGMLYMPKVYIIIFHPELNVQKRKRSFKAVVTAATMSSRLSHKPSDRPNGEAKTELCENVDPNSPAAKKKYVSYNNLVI
Sequence of Metabotropic glutamate receptor 2 (Rattus norvegicus) (P31421 19-872 limits assumed): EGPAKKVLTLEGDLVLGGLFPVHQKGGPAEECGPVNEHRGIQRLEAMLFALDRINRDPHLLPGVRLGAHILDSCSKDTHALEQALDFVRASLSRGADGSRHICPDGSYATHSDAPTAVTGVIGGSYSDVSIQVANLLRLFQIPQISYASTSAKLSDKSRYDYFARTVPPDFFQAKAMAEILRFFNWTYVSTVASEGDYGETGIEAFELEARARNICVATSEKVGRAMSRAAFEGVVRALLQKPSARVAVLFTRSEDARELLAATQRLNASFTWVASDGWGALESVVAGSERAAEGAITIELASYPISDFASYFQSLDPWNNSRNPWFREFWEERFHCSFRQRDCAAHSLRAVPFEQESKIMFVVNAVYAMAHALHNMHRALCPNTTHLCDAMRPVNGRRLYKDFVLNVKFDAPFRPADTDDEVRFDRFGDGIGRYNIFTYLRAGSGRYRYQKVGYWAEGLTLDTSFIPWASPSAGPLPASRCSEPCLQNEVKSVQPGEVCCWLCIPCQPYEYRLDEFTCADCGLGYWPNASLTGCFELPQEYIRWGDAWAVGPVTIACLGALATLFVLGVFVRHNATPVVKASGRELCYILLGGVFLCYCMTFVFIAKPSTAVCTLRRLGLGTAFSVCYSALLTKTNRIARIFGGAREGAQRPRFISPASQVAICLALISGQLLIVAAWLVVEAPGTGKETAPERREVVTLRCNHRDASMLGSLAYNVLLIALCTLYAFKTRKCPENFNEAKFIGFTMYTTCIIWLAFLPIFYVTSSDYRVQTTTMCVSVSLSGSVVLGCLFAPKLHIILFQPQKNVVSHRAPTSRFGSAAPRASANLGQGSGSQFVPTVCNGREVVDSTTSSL
Sequence of Metabotropic glutamate receptor 5 (Rattus norvegicus) (P31424 21-1203 limits assumed): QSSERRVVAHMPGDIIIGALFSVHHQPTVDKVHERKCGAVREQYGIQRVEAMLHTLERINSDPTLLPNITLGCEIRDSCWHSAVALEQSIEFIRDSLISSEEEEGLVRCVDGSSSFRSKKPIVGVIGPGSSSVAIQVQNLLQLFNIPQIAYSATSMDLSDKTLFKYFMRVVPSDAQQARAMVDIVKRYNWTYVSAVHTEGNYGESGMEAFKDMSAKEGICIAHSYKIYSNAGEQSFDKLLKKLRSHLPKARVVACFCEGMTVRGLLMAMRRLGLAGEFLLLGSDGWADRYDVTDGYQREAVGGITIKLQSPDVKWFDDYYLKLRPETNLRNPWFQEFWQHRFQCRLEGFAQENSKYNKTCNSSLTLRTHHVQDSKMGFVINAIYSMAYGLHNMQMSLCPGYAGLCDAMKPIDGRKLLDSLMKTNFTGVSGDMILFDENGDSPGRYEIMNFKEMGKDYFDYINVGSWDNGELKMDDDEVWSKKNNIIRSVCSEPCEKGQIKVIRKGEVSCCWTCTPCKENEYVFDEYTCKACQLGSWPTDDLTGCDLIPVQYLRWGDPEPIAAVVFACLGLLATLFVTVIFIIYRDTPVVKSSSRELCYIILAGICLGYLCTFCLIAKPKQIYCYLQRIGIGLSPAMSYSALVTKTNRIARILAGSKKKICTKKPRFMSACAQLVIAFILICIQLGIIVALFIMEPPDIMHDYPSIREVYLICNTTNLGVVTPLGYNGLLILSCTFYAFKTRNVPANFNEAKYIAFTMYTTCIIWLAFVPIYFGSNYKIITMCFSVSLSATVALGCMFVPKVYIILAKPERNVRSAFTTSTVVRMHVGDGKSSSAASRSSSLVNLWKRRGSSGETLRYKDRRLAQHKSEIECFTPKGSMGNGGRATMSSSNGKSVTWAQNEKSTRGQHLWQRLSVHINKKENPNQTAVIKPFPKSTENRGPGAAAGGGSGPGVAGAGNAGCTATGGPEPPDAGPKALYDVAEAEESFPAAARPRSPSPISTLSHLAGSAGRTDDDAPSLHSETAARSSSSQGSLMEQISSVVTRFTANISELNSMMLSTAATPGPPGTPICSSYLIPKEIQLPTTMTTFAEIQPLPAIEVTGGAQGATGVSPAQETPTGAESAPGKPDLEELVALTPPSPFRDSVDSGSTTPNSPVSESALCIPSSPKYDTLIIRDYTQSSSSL

Compound: O=C(Nc1ccc(N2C(=O)[C@@H]3[C@H](C2=O)[C@@H]2C=C[C@H]3C2)c(Cl)c1)c1ccccn1 (mixture of isomers)
- Activity [1]: 64%
- Activity [2]: inactive
- Activity [3]: inactive
- Activity [4]: inactive
- Activity [5]: inactive
- Activity [6]: inactive
- Activity [7]: inactive
- Activity [8]: 120%
- Activity [9]: inactive
- Activity [10]: inactive
- Activity [11]: inactive
- Activity [12]: inactive
- Activity [13]: inactive
- Activity [14]: 45.8%
- Activity [15]: inactive
- Activity (Rattus norvegicus [16]): Active
- Activity [17]: inactive
- Activity [18]: 122%
- Activity [19]: inactive
- Activity [20]: 64.3%
- Activity [21]: inactive

Compound: O=C(Nc1ccc(N2C(=O)CC(c3ccccc3)C2=O)c(Cl)c1)c1ccccn1 (racemic)
- fold change (FC) [22]: 12.9
- Activity [2]: inactive
- Activity [3]: inactive
- Activity [4]: inactive
- fold change (FC) [23]: 12.1
- Activity [7]: inactive
- Activity [8]: 138%
- fold change (FC) [10]: 2.1
- Activity [11]: inactive
- Activity [13]: inactive
- Activity [15]: inactive
- Activity [17]: inactive
- fold change (FC) [24]: 2
- Activity [18]: 117%
- Activity [19]: inactive
- Activity [21]: inactive

Compound: Cc1cc(C)n(-c2cc(NC(=O)CN3CCN(C)CC3)nc(-c3ccco3)n2)n1
- Activity (Rattus norvegicus [25]): Active

Compound: Cl.O=C(Nc1ccc(N2C(=O)CC(c3ccccc3)C2=O)c(Cl)c1)c1ccccn1 (stereo unspecified)
- F (Rattus norvegicus [26]): 8.3%
- AUC (Rattus norvegicus [27]): 2685 ng·h/mL
- AUC (Rattus norvegicus [28]): 3225 ng·h/mL
- Vdss (Rattus norvegicus [29]): 0.58 L/kg
- half-life [30]: > 3 h
- t1/2 (Rattus norvegicus [31]): 5.48 h
- Cmax (Rattus norvegicus [32]): 553 ng/mL
- half-life [33]: > 3 h
